Reference: ChEMBL document CHEMBL1255381, “Golgicide A reveals essential roles for GBF1 in Golgi assembly and function” (Nat Chem Biol, 2009)
Active and inactive are the calls of the source. The rule behind the calls is not given here.

How the values were obtained:
Details in all cases: Chlorocebus sabaeus
[1] = tested on: Vero; assay: Inhibition of Arf1 in african green monkey Vero cells assessed as rapid COPI redistribution from golgi at 10 ug/ml after 5 mins by immunofluorescence method; format: cell-based
[2] = tested on: Vero; assay: Inhibition of Arf1 in african green monkey Vero cells assessed as rapid AP-1 dispersal from golgi membranes at 10 ug/ml after 5 mins by immunofluorescence method; format: cell-based
[3] = tested on: Vero; assay: Inhibition of Arf1 in african green monkey Vero cells assessed as rapid GGA3 dispersal from trans golgi network at 10 ug/ml after 5 mins by immunofluorescence method; format: cell-based
[4] = tested on: Vero; assay: Inhibition of Arf1 in african green monkey Vero cells overexpressing BIG1 assessed as punctate and diffuse distribution of medial-Golgi marker giantin from golgi at 10 ug/ml after 1 hr by immunofluorescence method; format: cell-based
[5] = tested on: Vero; assay: Inhibition of GBF1 QNV deleted mutant in african green monkey Vero cells assessed as effect on change in golgi morphology at 10 uM after 1 hr by immunofluorescence method; format: cell-based
[6] = tested on: Vero; assay: Inhibition of Arf1 in african green monkey Vero cells expressing GBF1 QNV deleted mutant assessed as effect on change in golgi morphology at 10 ug/ml after 1 hr by immunofluorescence method; format: cell-based
[7] = tested on: Vero; assay: Inhibition of GBF1 QNV to AAA mutant in african green monkey Vero cells assessed as effect on change in golgi morphology at 10 uM after 1 hr by immunofluorescence method; format: cell-based
[8] = tested on: Vero; assay: Inhibition of Arf1 in african green monkey Vero cells expressing GBF1 QNV to AAA mutant assessed as effect on change in golgi morphology at 10 ug/ml after 1 hr by immunofluorescence method; format: cell-based
[9] = tested on: Vero; assay: Inhibition of Arf1 in african green monkey Vero cells assessed as decrease in Arf1-GTP levels at 10 ug/ml after 1 hr; format: cell-based
In short: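 Vero cells transduced with adenoviral Arf1-V5, alone or with GBF1-ML-HA; next day reseeded, then 45 min at 37°C with medium, BFA 10 µg/ml or compound 10 μM. Lysates pulled down with GGA3 VHS-GAT-GST on glutathione agarose, 30 min 4°C; Arf1-GTP by anti-V5 Western, band densitometry, duplicate experiments averaged.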

[10] = tested on: Vero; assay: Restoration of Arf1-GTP levels in african green monkey Vero cells expressing GBF1-M832L mutant at 10 ug/ml after 1 hr; format: cell-based
[11] = tested on: Vero; assay: Inhibition of GBF1 in african green monkey Vero cells assessed as inhibition of StxB-SS retrogade transport from endosomes to TGN at 10 uM by immunofluorescence method; format: cell-based
[12] = tested on: Vero; assay: Inhibition of Arf1 in african green monkey Vero cells assessed as inhibition of StxB-SS retrogade transport from endosomes to TGN at 10 ug/ml by immunofluorescence method; format: cell-based
[13] = tested on: Vero; assay: Inhibition of Arf1 in african green monkey Vero cells expressing GBF1-M832L mutant assessed as inhibition of StxB-SS retrogade transport from endosomes to TGN in african green monkey Vero cells at 10 ug/ml by immunofluorescence method; format: cell-based
[14] = tested on: Vero; assay: Inhibition of GBF1 in african green monkey Vero cells assessed as punctate and diffuse distribution of medial-Golgi marker giantin […] at 10 uM after 1 hr by immunofluorescence method; format: cell-based
[15] = tested on: Vero; assay: Induction of GBF1 in african green monkey Vero cells assessed as punctate and diffuse distribution of cis-Golgi marker GM130 from TGN at 10 uM after 1 hr by immunofluorescence method; format: cell-based
[16] = tested on: Vero; assay: Inhibition of Arf1 in african green monkey Vero cells assessed as punctate and diffuse distribution of medial-Golgi marker giantin at 10 ug/ml after 1 hr by immunofluorescence method; format: cell-based
[17] = tested on: Vero; assay: Inhibition of Arf1 in african green monkey Vero cells assessed as punctate and diffuse distribution of cis-Golgi marker GM130 at 10 ug/ml after 1 hr by immunofluorescence method; format: cell-based
[18] = tested on: Vero; assay: Inhibition of GBF1 in african green monkey Vero cells assessed as tubule formation from trans golgi network and endosomes before its dispersal in african green monkey Vero cells at 10 uM after 1 hr by immunofluorescence method; format: cell-based
[19] = tested on: Vero; assay: Inhibition of Arf1 in african green monkey Vero cells assessed as tubule formation from trans golgi network and endosomes before its dispersal at 10 ug/ml after 1 hr by immunofluorescence method; format: cell-based
[20] = tested on: Vero; assay: Inhibition of Arf1 in african green monkey Vero cells assessed as giantin positive punctate structures in contact with Sec31-positive ER exit site at 10 ug/ml after 1 hr by immunofluorescence method; format: cell-based
In short: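 Vero cells given BFA 10 μg/ml or compound 10 μM for 60 min, fixed, co-stained for giantin and ER exit site marker Sec31; giantin puncta relative to ERES scored by immunofluorescence.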

[21] = tested on: Vero; assay: Effect on disruption of microtubules in african green monkey Vero cells at 5 ug/ml after 30 mins by immunofluorescence method; format: functional, cell-based
In short: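 They were then fixed and immunostained for microtubules, and microtubule morphology was judged by immunofluorescence microscopy against DMSO-treated cells.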

C[C@H]1CCC/C=C/[C@@H]2C[C@H](O)C[C@H]2[C@H](O)/C=C/C(=O)O1
inhibition [1]: Active | inhibition [2]: Active | inhibition [3]: Active | inhibition [4]: inactive | inhibition [5]: Active | inhibition [6]: inactive | inhibition [7]: Active | inhibition [8]: inactive | inhibition [9]: Active | Activity [10]: inactive | inhibition [11]: Active | inhibition [12]: Active | inhibition [13]: inactive | inhibition [14]: Active | Activity [15]: Active | inhibition [16]: Active | inhibition [17]: Active | inhibition [18]: inactive | inhibition [19]: Active | inhibition [20]: Active

COC(=O)Nc1nc2cc(C(=O)c3cccs3)ccc2[nH]1
Activity [21]: Active
